Measured values as given in ChEMBL document CHEMBL1153199, “Fluconazole analogues containing 2H-1,4-benzothiazin-3(4H)-one or 2H-1,4-benzoxazin-3(4H)-one moieties, a novel class of anti-Candida agents” (2010).
≈ marks a conversion by molar mass, not a printed value. Calls of active or inactive are those of the source. The calls are words filed in the database; no cut-off is given here.

Assays:
Assay type in all cases: functional
Candida albicans [1] = assay: Antifungal activity against Candida albicans ATCC 24433 after 48 hrs by broth microdilution method
Outline: (§1)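 Broth microdilution run per CLSI M27-A2 in RPMI 1640 buffered to pH 7.0 with MOPS. Fluconazole and amphotericin B served as reference drugs. Endpoints were read after 48 h, visually or by spectrophotometer where needed. MIC was taken as the concentration giving 50% inhibition relative to the positive control.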

Aspergillus niger = assay: Antifungal activity against Aspergillus niger ATCC 16404 after 48 hrs by broth microdilution method
Fusarium proliferatum = assay: Antifungal activity against Fusarium proliferatum ATCC 10052 after 48 hrs by broth microdilution method
Candida albicans [2] = assay: Antifungal activity against Candida albicans ATCC 2091 after 48 hrs by broth microdilution method; details: ATCC 2091, 48 h; outline: as §1
Candida albicans [3] = assay: Antifungal activity against Candida albicans ATCC 90028 after 48 hrs by broth microdilution method; details: ATCC 90028, 48 h; outline: as §1
Nakaseomyces glabratus = assay: Antifungal activity against Candida glabrata ATCC 90030 after 48 hrs by broth microdilution method; details: ATCC 90030, 48 h; outline: as §1
Pichia kudriavzevii = assay: Antifungal activity against Candida krusei ATCC 6258 after 48 hrs by broth microdilution method; details: ATCC 6258, 48 h
Outline: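 Broth microdilution MIC per CLSI M27-A2 in RPMI 1640 buffered to pH 7.0 with MOPS. End points were read at 48 h, visually or by spectrophotometer where needed. For fluconazole and the synthetic compounds, MIC was the concentration giving 50% inhibition relative to the positive control. Fluconazole and amphotericin B served as positive controls.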

Candida tropicalis = assay: Antifungal activity against Candida tropicalis ATCC 750 after 48 hrs by broth microdilution method; details: ATCC 750, 48 h; outline: as §1
Candida albicans [4] = assay: Antifungal activity against Candida albicans ATCC 10231 after 48 hrs by broth microdilution method; details: ATCC 10231, 48 h; outline: as §1

Question: With `O=C1CSc2cc(Cl)ccc2N1CC(O)(Cn1cncn1)c1ccc(F)cc1` (stereo not drawn) as the molecule, how does the MIC (Candida albicans [1]; ATCC 24433, 48 h) read?
Answer: 2 µg/mL (≈ 4.77 µM)

Question: And the MIC (Aspergillus niger)?
Answer: inactive

Question: What about the MIC (Fusarium proliferatum) of the same molecule?
Answer: inactive

Question: Which MIC (Candida albicans [1]; ATCC 24433, 48 h) does the source give for `O=C1COc2ccccc2N1CC(O)(Cn1cncn1)c1ccc(F)cc1F` (stereo not drawn) here?
Answer: 0.5 µg/mL (≈ 1.29 µM)

Question: What about the MIC (Aspergillus niger) of the same molecule?
Answer: inactive

Question: And the MIC (Candida albicans [2])?
Answer: 0.25 µg/mL (≈ 0.647 µM)

Question: What about the MIC (Candida albicans [3]) of the same molecule?
Answer: 0.12 µg/mL (≈ 0.311 µM)

Question: And the MIC (Nakaseomyces glabratus)?
Answer: 0.25 µg/mL (≈ 0.647 µM)

Question: And the MIC (Pichia kudriavzevii)?
Answer: 16 µg/mL (≈ 41.4 µM)

Question: And the MIC (Candida tropicalis)?
Answer: 2 µg/mL (≈ 5.18 µM)

Question: What about the MIC (Fusarium proliferatum) of the same molecule?
Answer: inactive

Question: What about the MIC (Candida albicans [4]) of the same molecule?
Answer: 0.5 µg/mL (≈ 1.29 µM)

Question: What does the source list for `O=C1CSc2cc(Cl)ccc2N1CC(O)(Cn1cncn1)c1ccc(F)cc1F` (stereo not drawn)?
Answer: MIC (Candida albicans [1]; ATCC 24433, 48 h): 1 µg/mL (≈ 2.29 µM); MIC (Aspergillus niger): inactive; MIC (Fusarium proliferatum): inactive

Question: For `O=C1COc2ccc(Cl)cc2N1CC(O)(Cn1cncn1)c1ccc(F)cc1F` (stereo not drawn), which MIC (Candida albicans [1]; ATCC 24433, 48 h) is on record?
Answer: 8 µg/mL (≈ 19 µM)

Question: And the MIC (Aspergillus niger)?
Answer: inactive

Question: What about the MIC (Fusarium proliferatum) of the same molecule?
Answer: inactive

Question: For `O=C1CSc2ccccc2N1CC(O)(Cn1cncn1)c1ccc(F)cc1F` (stereo not drawn), which MIC (Candida albicans [1]; ATCC 24433, 48 h) is on record?
Answer: 0.03 µg/mL (≈ 0.0745 µM)

Question: And the MIC (Aspergillus niger)?
Answer: inactive

Question: What about the MIC (Candida albicans [2]) of the same molecule?
Answer: 0.12 µg/mL (≈ 0.298 µM)

Question: What about the MIC (Candida albicans [3]) of the same molecule?
Answer: 0.03 µg/mL (≈ 0.0745 µM)

Question: What about the MIC (Nakaseomyces glabratus) of the same molecule?
Answer: 0.06 µg/mL (≈ 0.149 µM)

Question: And the MIC (Pichia kudriavzevii)?
Answer: 4 µg/mL (≈ 9.94 µM)

Question: What about the MIC (Candida tropicalis) of the same molecule?
Answer: 0.5 µg/mL (≈ 1.24 µM)

Question: And the MIC (Fusarium proliferatum)?
Answer: inactive

Question: What about the MIC (Candida albicans [4]) of the same molecule?
Answer: 0.12 µg/mL (≈ 0.298 µM)

Question: Which results are given for `COc1ccc2c(c1)SCC(=O)N2CC(O)(Cn1cncn1)c1ccc(Br)cc1` (stereo not drawn)?
Answer: MIC (Candida albicans [1]; ATCC 24433, 48 h): 2 µg/mL (≈ 4.21 µM); MIC (Aspergillus niger): inactive; MIC (Fusarium proliferatum): inactive

Question: Which MIC (Candida albicans [1]; ATCC 24433, 48 h) does the source give for `C[C@@H]1[C@H](O)[C@@H](C)/C=C/C=C/C=C/C=C/C=C/C=C/C=C/[C@H](O[C@@H]2O[C@H](C)[C@@H](O)[C@H](N)[C@@H]2O)C[C@@H]2O[C@](O)(C[C@@H](O)C[C@@H](O)[C@H](O)CC[C@@H](O)C[C@@H](O)CC(=O)O[C@H]1C)C[C@H](O)[C@H]2C(=O)O` [AMPHOTERICIN B] here?
Answer: 0.25 µg/mL (≈ 0.271 µM)

Question: And the MIC (Aspergillus niger; ATCC 16404, 48 h)?
Answer: 1 µg/mL (≈ 1.08 µM)

Question: And the MIC (Candida albicans [2])?
Answer: 0.5 µg/mL (≈ 0.541 µM)

Question: What about the MIC (Candida albicans [3]) of the same molecule?
Answer: 0.5 µg/mL (≈ 0.541 µM)

Question: And the MIC (Nakaseomyces glabratus)?
Answer: 0.25 µg/mL (≈ 0.271 µM)

Question: What about the MIC (Pichia kudriavzevii) of the same molecule?
Answer: 0.5 µg/mL (≈ 0.541 µM)

Question: And the MIC (Candida tropicalis)?
Answer: 0.5 µg/mL (≈ 0.541 µM)

Question: And the MIC (Fusarium proliferatum; ATCC 10052, 48 h)?
Answer: 2 µg/mL (≈ 2.16 µM)

Question: What about the MIC (Candida albicans [4]) of the same molecule?
Answer: 0.5 µg/mL (≈ 0.541 µM)

Question: How did the MIC (Candida albicans [1]; ATCC 24433, 48 h) turn out when `O=C1COc2ccc(Cl)cc2N1CC(O)(Cn1cncn1)c1ccc(Br)cc1` (stereo not drawn) was run?
Answer: 4 µg/mL (≈ 8.63 µM)

Question: And the MIC (Aspergillus niger)?
Answer: inactive

Question: What about the MIC (Fusarium proliferatum) of the same molecule?
Answer: inactive

Question: Which results are given for `CC(=O)c1ccc2c(c1)N(CC(O)(Cn1cncn1)c1ccc(Br)cc1)C(=O)CO2` (stereo not drawn)?
Answer: MIC (Candida albicans [1]; ATCC 24433, 48 h): 32 µg/mL (≈ 67.9 µM); MIC (Aspergillus niger): inactive; MIC (Fusarium proliferatum): inactive

Question: Which results are given for `COc1ccc2c(c1)SCC(=O)N2CC(O)(Cn1cncn1)c1ccc(F)cc1F` (stereo not drawn)?
Answer: MIC (Candida albicans [1]; ATCC 24433, 48 h): 4 µg/mL (≈ 9.25 µM); MIC (Aspergillus niger): inactive; MIC (Fusarium proliferatum): inactive

Question: With `Cc1ccc2c(c1)SCC(=O)N2CC(O)(Cn1cncn1)c1ccc(F)cc1F` (stereo not drawn) as the molecule, how does the MIC (Candida albicans [1]; ATCC 24433, 48 h) read?
Answer: 2 µg/mL (≈ 4.8 µM)

Question: And the MIC (Aspergillus niger)?
Answer: inactive

Question: What about the MIC (Fusarium proliferatum) of the same molecule?
Answer: inactive

Question: With `CC(=O)c1ccc2c(c1)N(CC(O)(Cn1cncn1)c1ccc(F)cc1F)C(=O)CO2` (stereo not drawn) as the molecule, how does the MIC (Candida albicans [1]) read?
Answer: inactive

Question: And the MIC (Aspergillus niger)?
Answer: inactive

Question: What about the MIC (Fusarium proliferatum) of the same molecule?
Answer: inactive

Question: For `O=C1COc2ccc(Cl)cc2N1CC(O)(Cn1cncn1)c1ccc(F)cc1` (stereo not drawn), which MIC (Candida albicans [1]; ATCC 24433, 48 h) is on record?
Answer: 16 µg/mL (≈ 39.7 µM)

Question: What about the MIC (Aspergillus niger) of the same molecule?
Answer: inactive

Question: And the MIC (Fusarium proliferatum)?
Answer: inactive

Question: Which MIC (Candida albicans [1]; ATCC 24433, 48 h) does the source give for `O=C1COc2ccc([N+](=O)[O-])cc2N1CC(O)(Cn1cncn1)c1ccc(F)cc1F` (stereo not drawn) here?
Answer: 32 µg/mL (≈ 74.2 µM)

Question: And the MIC (Aspergillus niger)?
Answer: inactive

Question: What about the MIC (Fusarium proliferatum) of the same molecule?
Answer: inactive

Question: With `O=C1CSc2cc(Br)ccc2N1CC(O)(Cn1cncn1)c1ccc(F)cc1F` (stereo not drawn) as the molecule, how does the MIC (Candida albicans [1]; ATCC 24433, 48 h) read?
Answer: 1 µg/mL (≈ 2.08 µM)

Question: What about the MIC (Aspergillus niger) of the same molecule?
Answer: inactive

Question: And the MIC (Fusarium proliferatum)?
Answer: inactive

Question: For `OC(Cn1cncn1)(Cn1cncn1)c1ccc(F)cc1F` [FLUCONAZOLE], which MIC (Candida albicans [1]; ATCC 24433, 48 h) is on record?
Answer: 0.25 µg/mL (≈ 0.816 µM)

Question: What about the MIC (Aspergillus niger; ATCC 16404, 48 h) of the same molecule?
Answer: 128 µg/mL (≈ 418 µM)

Question: And the MIC (Candida albicans [2])?
Answer: 0.5 µg/mL (≈ 1.63 µM)

Question: What about the MIC (Candida albicans [3]) of the same molecule?
Answer: 0.5 µg/mL (≈ 1.63 µM)

Question: What about the MIC (Nakaseomyces glabratus) of the same molecule?
Answer: 4 µg/mL (≈ 13.1 µM)

Question: What about the MIC (Pichia kudriavzevii) of the same molecule?
Answer: 64 µg/mL (≈ 209 µM)

Question: What about the MIC (Candida tropicalis) of the same molecule?
Answer: 2 µg/mL (≈ 6.53 µM)

Question: And the MIC (Fusarium proliferatum; ATCC 10052, 48 h)?
Answer: > 128 µg/mL

Question: What about the MIC (Candida albicans [4]) of the same molecule?
Answer: 1 µg/mL (≈ 3.27 µM)

Question: With `O=C1COc2ccc(Br)cc2N1CC(O)(Cn1cncn1)c1ccc(F)cc1F` (stereo not drawn) as the molecule, how does the MIC (Candida albicans [1]; ATCC 24433, 48 h) read?
Answer: 16 µg/mL (≈ 34.4 µM)

Question: And the MIC (Aspergillus niger)?
Answer: inactive

Question: And the MIC (Fusarium proliferatum)?
Answer: inactive

Question: With `COc1ccc2c(c1)SCC(=O)N2CC(O)(Cn1cncn1)c1ccc(F)cc1` (stereo not drawn) as the molecule, how does the MIC (Candida albicans [1]; ATCC 24433, 48 h) read?
Answer: 8 µg/mL (≈ 19.3 µM)

Question: And the MIC (Aspergillus niger)?
Answer: inactive

Question: And the MIC (Fusarium proliferatum)?
Answer: inactive
